Test results from ChEMBL document CHEMBL1127787, “1,2,3-Triazole-[2',5'-bis-O-(tert-butyldimethylsilyl)-beta-D- ribofuranosyl]-3'-spiro-5"-(4"-amino-1",2"-oxathiole 2",2"-dioxide) (TSAO) analogues: synthesis and anti-HIV-1 activity” (J Med Chem, 1994).

Columns and labels:
CCRF-CEM [1] = assay: Tested for the inhibitory activity of virus induced giant cell formation in HIV-1 infected CEM cells; format: functional, cell-based; conditions: Homo sapiens
CCRF-CEM [2] = assay: Tested for the inhibitory activity of virus induced giant cell formation in HIV-2 infected CEM cells; format: functional, cell-based; conditions: Homo sapiens
Homo sapiens [3] = species: Homo sapiens; assay: Inhibition of HIV-1Ba-L replication was measured after 14 days postvirus challenge by HIV-p24 ELISA at the dosage of 0.033 uM concentration in human macrophages; format: functional; conditions: 336 h
How it was run: (§1)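 Human monocyte/macrophages isolated by 5-day adherence to plastic (10^6 cells/well), >95% pure by esterase and Giemsa staining. Infected with 500 minimal infective doses/well of HIV-1/Ba-L. Compound added from 30 min before virus challenge. Virus excess removed at 48 h and medium renewed with compound. Virus production read by p24 ELISA at day 14. Data are the mean of two independent experiments.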

Homo sapiens [4] = species: Homo sapiens; assay: Inhibition of HIV-1Ba-L replication was measured after 14 days postvirus challenge by HIV-p24 ELISA at the dosage of 0.8 uM concentration in human macrophages; format: functional; conditions: 336 h; how it was run: as §1
Homo sapiens [5] = species: Homo sapiens; assay: Inhibition of HIV-1Ba-L replication was measured after 14 days postvirus challenge by HIV-p24 ELISA at the dosage of 3.3 uM concentration in human macrophages; format: functional; conditions: 336 h; how it was run: as §1
Homo sapiens [6] = species: Homo sapiens; assay: Inhibition of HIV-1Ba-L replication was measured after 14 days postvirus challenge by HIV-p24 ELISA at the dosage of 0.16 uM concentration in human macrophages; format: functional; conditions: 336 h; how it was run: as §1
MT4 [7] = assay: Tested for the inhibitory activity of HIV-1 infected MT-4 cells; format: functional, cell-based; conditions: Homo sapiens
How it was run: (§2)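 MT-4 cells (5 × 10^5/mL) grown in RPMI-1640 with 10% FCS, 2 mM L-glutamine and 0.075% NaHCO3. Infected with HIV-1 or HIV-2 at 100 CCID50/mL and mixed with compound dilutions (100 to 0.006 µg/mL). After 5 days viable cells were counted by trypan blue staining. EC50 is the concentration that reduces viable-cell loss in infected cultures by 50%.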

MT4 [8] = assay: Tested for the inhibitory activity of HIV-2 infected MT-4 cells; format: functional, cell-based; conditions: Homo sapiens; how it was run: as §2
MT4 [9] = assay: Tested for the cytotoxic concentration required to reduce the number of viable mock infected MT-4 cells; format: functional; conditions: Homo sapiens
How it was run: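 Mock-infected MT-4 cells (5 × 10^5/mL) in RPMI-1640 with 10% FCS were exposed to compound dilutions (100 to 0.006 µg/mL). Viable cells were counted by trypan blue at day 5; about 150-200 cells were counted in controls. CC50 is the concentration that reduces viable cell number by 50%.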

MT4 [10] = assay: Tested for the ratio between CC50 (MT-4) to EC50 (MT-4); format: functional, Homo sapiens
Homo sapiens [11] = species: Homo sapiens; assay: Inhibition of HIV-1Ba-L replication was measured after 14 days postvirus challenge by HIV-p24 ELISA at the dosage of 0.034 uM concentration in human macrophages; format: functional; conditions: 336 h; how it was run: as §1
Homo sapiens [12] = species: Homo sapiens; assay: Inhibition of HIV-1Ba-L replication was measured after 14 days postvirus challenge by HIV-p24 ELISA at the dosage of 0.17 uM concentration in human macrophages; format: functional; conditions: 336 h; how it was run: as §1
Homo sapiens [13] = species: Homo sapiens; assay: Inhibition of HIV-1Ba-L replication was measured after 14 days postvirus challenge by HIV-p24 ELISA at the dosage of 0.85 uM concentration in human macrophages; format: functional; conditions: 336 h; how it was run: as §1
Homo sapiens [14] = species: Homo sapiens; assay: Inhibition of HIV-1Ba-L replication was measured after 14 days postvirus challenge by HIV-p24 ELISA at the dosage of 3.4 uM concentration in human macrophages; format: functional; conditions: 336 h; how it was run: as §1

| EC50 (CCRF-CEM [1]) [nM] | EC50 (CCRF-CEM [2]) [nM] | Structure (SMILES) | inhibition at 0.033 µM (Homo sapiens [3]) [%] | inhibition at 0.8 µM (Homo sapiens [4]) [%] | inhibition at 3.3 µM (Homo sapiens [5]) [%] | inhibition at 0.16 µM (Homo sapiens [6]) [%] | EC50 (MT4 [7]) [nM] | EC50 (MT4 [8]) [nM] | CC50 (MT4 [9]) [nM] | Ratio (MT4 [10]) | inhibition at 0.034 µM (Homo sapiens [11]) [%] | inhibition at 0.17 µM (Homo sapiens [12]) [%] | inhibition at 0.85 µM (Homo sapiens [13]) [%] | inhibition at 3.4 µM (Homo sapiens [14]) [%] |
| --- | --- | --- | --- | --- | --- | --- | --- | --- | --- | --- | --- | --- | --- | --- |
| 120 | > 7000 | CN(C)C(=O)c1cnnn1[C@@H]1O[C@H](CO[Si](C)(C)C(C)(C)C)[C@@]2(OS(=O)(=O)C=C2N)[C@H]1O[Si](C)(C)C(C)(C)C | 0 | > 99 | > 99 | 42 | 60 | > 30000 | 20000 | 335 |  |  |  |  |
| 540 | > 165000 | CCOC(=O)c1cn([C@@H]2O[C@H](CO[Si](C)(C)C(C)(C)C)[C@@]3(OS(=O)(=O)C=C3N)[C@H]2O[Si](C)(C)C(C)(C)C)nn1 | 0 | 98 | > 99 | 20 | 790 | ≥ 165000 | > 165000 | >209 |  |  |  |  |
| 1300 | > 35000 | CCCc1cn([C@@H]2O[C@H](CO[Si](C)(C)C(C)(C)C)[C@@]3(OS(=O)(=O)C=C3N)[C@H]2O[Si](C)(C)C(C)(C)C)nn1 |  |  |  |  | 920 | > 170000 | > 170000 | >185 | 0 | 12 | 42 | 67 |
